Tests used:
Assay type in all cases: cell-based, human
[1] = system: T24; experiment: MTT cytotoxicity assay, T24; conditions: read-out: IC50 T24, cells treated for 24 h
Method in brief: (§1)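 Tumour lines and the normal liver line HL-7702 came from the Shanghai Cell Bank. Cells were cultured in RPMI 1640 or DMEM with 10% FBS and 1% streptomycin at 37 °C, 5% CO2. Cells were exposed to test compounds, and viability was read by MTT reduction to derive IC50. Cisplatin was run as reference control.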

[2] = system: Hep-G2; experiment: MTT cytotoxicity assay, Hep-G2; conditions: read-out: IC50 Hep-G2, cells treated for 24 h
Method in brief: as §1

[3] = system: NCI-H460; experiment: MTT cytotoxicity assay, NCI-H460; conditions: read-out: IC50 NCI-H460, cells treated for 24 h
Method in brief: as §1

[4] = system: HL-7702; experiment: MTT cytotoxicity assay, normal liver cell line HL-7702; conditions: read-out: IC50 HL-7702, cells treated for 24 h
Method in brief: as §1

N.N.[Cl][Pt][Cl] [Cisplatin]
IC50 [1]: 22.9 ± 0.93 µM | IC50 [2]: 19.6 ± 1.39 µM | IC50 [3]: 11.7 ± 2.26 µM | IC50 [4]: 13.4 ± 1.56 µM

Reference: publication PMC9049676 (RSC Advances, 2020)
